Assay results reported in ChEMBL document CHEMBL1125037, “Synthesis and antihypertensive activity of 4-(1,2-dihydro-2-oxo-1-pyridyl)-2H-1-benzopyrans and related compounds, new potassium channel activators” (1990).

These compounds were tested on Rattus norvegicus (assay: Antihypertensive effect after 1 mg/kg (po) administration in conscious spontaneously hypertensive rat (over a time period of 0-210 min).).
Type: functional, organism-based
Set-up: dose 1 mg/kg
Method in brief: (§1)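 Male Okamoto-strain SHR (280-330 g, blood pressure >180 mmHg), conscious and unrestrained, given 1 mg/kg orally as a screening dose. Mean arterial pressure was recorded directly and continuously via an aortic catheter from 1 h before to 3.5 h after dosing. The effect is the mean of the maximum individual changes over 3.5 h; N ≥ 3.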
For `CC(=O)Nc1ccc(=O)n([C@@H]2c3cc(C#N)ccc3OC(C)(C)[C@H]2O)c1`, the “Max fall in blood pressure” value was “Not significant”. With `CC1(C)Oc2ccc(C#N)cc2C(N2CCC(=O)CC2)[C@@H]1O` (some centres undefined) the “Max fall in blood pressure” value was “Not significant”. With `CC1(C)Oc2ccc(-c3nc4ccc[nH]c-4n3)cc2C(N2CCCC2=O)[C@@H]1O` (some centres undefined) the “Max fall in blood pressure” value was “Not significant”. For `CC1(C)C=C(n2cc(Br)cc(Br)c2=O)c2cc(C#N)ccc2O1`, the “Max fall in blood pressure” value was “Not significant”. `CC1(C)Oc2ccc(C(N)=O)cc2[C@]2(n3ccccc3=O)O[C@H]12` was tested, and the “Max fall in blood pressure” value was “Not significant”. For `CC1(C)C=C(n2ccccc2=O)c2cc(C(N)=O)ccc2O1`, the “Max fall in blood pressure” value was “Not significant”. `CC1(C)C=C(n2ccc3ccccc3c2=O)c2cc(C#N)ccc2O1` was tested, and the “Max fall in blood pressure” value was “Not significant”. With `CC1(C)Oc2ccc(C#N)cc2C(n2ccc(=O)[nH]c2=O)[C@@H]1O` (some centres undefined) the “Max fall in blood pressure” value was “Not significant”. `O=c1ccccn1[C@@H]1c2cc([N+](=O)[O-])ccc2OC2(CCCC2)[C@H]1O` was tested, and the “Max fall in blood pressure” value was “Not significant”. With `CC1(C)C=C(n2ccccc2=O)c2cc(-c3ccncc3)ccc2O1` the “Max fall in blood pressure” value was “Not significant”. `CC1(C)Oc2ccc(-c3nc4cc[nH]cc-4n3)cc2C(N2CCCC2=O)[C@@H]1O` (some centres undefined) was tested, and the “Max fall in blood pressure” value was “Not significant”. For `CC1(C)Oc2ccc(C#N)cc2[C@@H](n2cccc([N+](=O)[O-])c2=O)[C@@H]1O`, the “Max fall in blood pressure” value was “Not significant”. In the case of `Cc1csc(Nc2ccc3c(c2)C(N2CCCC2=O)[C@H](O)C(C)(C)O3)n1` (some centres undefined), the “Max fall in blood pressure” value is reported as “Not significant”. `CC1(C)CC(n2ccc(=O)cc2)c2cc(C#N)ccc2O1` (centres undefined) was tested, and the “Max fall in blood pressure” value was “Not significant”. For `CC(=O)Oc1cccn([C@@H]2c3cc(C#N)ccc3OC(C)(C)[C@H]2O)c1=O`, the “Max fall in blood pressure” value was “Not significant”. With `CC1(C)Oc2ccc(/C=C/c3ccc(C#N)cc3)cc2[C@@H](n2ccccc2=O)[C@@H]1O` the “Max fall in blood pressure” value was “Not significant”. With `CC1(C)Oc2ccc(C#N)cc2[C@@H](N2CCC/C2=N\C(=O)c2ccncc2)[C@@H]1O` the “Max fall in blood pressure” value was “Not significant”. For `CC1(C)Oc2ccc(C#N)cc2[C@@H](n2ccc(OCc3ccccc3)cc2=O)[C@@H]1O`, the “Max fall in blood pressure” value was “Not significant”. In the case of `CC1(C)Oc2ccc(C#N)cc2[C@@H](n2cc(C(=O)O)ccc2=O)[C@@H]1O`, the “Max fall in blood pressure” value is reported as “Not significant”. For `CC1(C)Oc2ccc(C3=NCCN3)cc2C(N2CCCC2=O)[C@@H]1O` (some centres undefined), the “Max fall in blood pressure” value was “Not significant”. With `CC1(C)C=C(n2ccc(OCc3ccccc3)cc2=O)c2cc(C#N)ccc2O1` the “Max fall in blood pressure” value was “Not significant”. `CC1(C)Oc2ccc(/N=C/c3ccc(C#N)cc3)cc2C(N2CCCC2=O)[C@@H]1O` (some centres undefined) was tested, and the “Max fall in blood pressure” value was “Not significant”. In the case of `N#Cc1ccc2c(c1)[C@@H](n1ccccc1=O)[C@H](O)C1(CCCC1)O2`, the “Max fall in blood pressure” value is reported as “Not significant”. In the case of `N#Cc1ccc2c(c1)C(n1ccccc1=O)=CC1(CCCCC1)O2`, the “Max fall in blood pressure” value is reported as “Not significant”. For `O=c1ccccn1[C@@H]1c2cc([N+](=O)[O-])ccc2OC2(CCCCC2)[C@H]1O`, the “Max fall in blood pressure” value was “Not significant”. `CC1(C)Oc2ccc([N+](=O)[O-])cc2[C@@H](N2CCCC2=N)[C@@H]1O` was tested, and the “Max fall in blood pressure” value was “Not significant”. For `N#Cc1ccc2c(c1)[C@@H](n1ccccc1=O)[C@H](O)C1(CCCCC1)O2`, the “Max fall in blood pressure” value was “Not significant”. In the case of `CC(=O)Nc1ccc(=O)n(C2=CC(C)(C)Oc3ccc(C#N)cc32)c1`, the “Max fall in blood pressure” value is reported as “Not significant”. With `CC1(C)Oc2ccc(C=O)cc2[C@@H](n2ccccc2=O)[C@@H]1O` the “Max fall in blood pressure” value was “Not significant”. `COc1cccn([C@@H]2c3cc(C#N)ccc3OC(C)(C)[C@H]2O)c1=O` was tested, and the “Max fall in blood pressure” value was “Not significant”.

What follows are compounds tested on Rattus norvegicus (assay: Antihypertensive effect after 1 mg/kg (po) administration in conscious spontaneously hypertensive rat (over a time period of 0-210 minutes).).
Type: functional
Method in brief: as §1
`CC1(C)Oc2ccc(C#N)cc2[C@@H](n2cc([N+](=O)[O-])ccc2=O)[C@@H]1O` was tested, and the “Max fall in blood pressure” value was 23 mmHg. For `CC1(C)C=C(n2ccccc2=O)c2cc(C(=N)S)ccc2O1`, the “Max fall in blood pressure” value was 23 mmHg. For `CC1(C)C=C(n2ncccc2=O)c2cc(C#N)ccc2O1`, the “Max fall in blood pressure” value was 23 mmHg. `CC1(C)C=C(n2ccccc2=O)c2cc(C=O)ccc2O1` was tested, and the “Max fall in blood pressure” value was 35 mmHg. For `N#Cc1ccc2c(c1)C(n1ccccc1=O)=CC1(CCCC1)O2`, the “Max fall in blood pressure” value was 26 mmHg. With `CC(=O)OC1=C(n2ccccc2=O)c2cc(C#N)ccc2OC1(C)C` the “Max fall in blood pressure” value was 21 mmHg. `CC1(C)Oc2ccc(/C=C/C#N)cc2[C@@H](n2ccccc2=O)[C@@H]1O` was tested, and the “Max fall in blood pressure” value was 25 mmHg. In the case of `CC1(C)Oc2ccc(C#N)cc2C(n2cnccc2=O)[C@@H]1O` (some centres undefined), the “Max fall in blood pressure” value is reported as 19 mmHg. With `COC1=C(n2ccccc2=O)c2cc(C#N)ccc2OC1(C)C` the “Max fall in blood pressure” value was 22 mmHg. With `CCOC(=O)c1ccc(=O)n(C2c3cc(C#N)ccc3OC(C)(C)[C@H]2O)n1` (some centres undefined) the “Max fall in blood pressure” value was 24 mmHg. For `CC(=O)c1ccc2c(c1)[C@@H](n1ccccc1=O)[C@H](O)C(C)(C)O2`, the “Max fall in blood pressure” value was 38 mmHg. In the case of `CC1(C)C=C(n2cc(Cl)ccc2=O)c2cc(C#N)ccc2O1`, the “Max fall in blood pressure” value is reported as 23 mmHg. In the case of `CC1(C)Oc2ccc(C#N)cc2C(n2ccccc2=O)C1=O` (centres undefined), the “Max fall in blood pressure” value is reported as 20 mmHg. With `CC1(C)C=C(N2CCCCS2(=O)=O)c2cc(C#N)ccc2O1` the “Max fall in blood pressure” value was 25 mmHg. With `CC1(C)Oc2ccc(C#N)cc2[C@H](n2ccccc2=O)[C@@H]1O` the “Max fall in blood pressure” value was 26 mmHg. `COC(=O)c1ccc2c(c1)[C@@H](n1ccccc1=O)[C@H](O)C(C)(C)O2` was tested, and the “Max fall in blood pressure” value was 49 mmHg. For `CC1(C)Oc2ccc(C#N)cc2[C@@H](n2cc(Cl)ccc2=O)[C@@H]1O`, the “Max fall in blood pressure” value was 37 mmHg. With `CC1(C)Oc2ccc(C#N)cc2C(n2ccc(=O)nc2)[C@@H]1O` (some centres undefined) the “Max fall in blood pressure” value was 18 mmHg. With `CC1(C)Oc2ccc(C#N)cc2[C@@H](n2cc(N)ccc2=O)[C@@H]1O` the “Max fall in blood pressure” value was 34 mmHg. `O=c1ccccn1C1=CC2(CCCCC2)Oc2ccc([N+](=O)[O-])cc21` was tested, and the “Max fall in blood pressure” value was 22 mmHg. `CC1(C)Oc2ccc(C#N)cc2C(N2CCCCS2(=O)=O)[C@@H]1O` (some centres undefined) was tested, and the “Max fall in blood pressure” value was 30 mmHg. `CC1(C)Oc2ccc(/N=C/c3ccc([N+](=O)[O-])cc3)cc2C(N2CCCC2=O)[C@@H]1O` (some centres undefined) was tested, and the “Max fall in blood pressure” value was 26 mmHg. With `CC1(C)C=C(n2ccc(=O)[nH]c2=O)c2cc(C#N)ccc2O1` the “Max fall in blood pressure” value was 23 mmHg. `CC1(C)Oc2ccc(C(=N)S)cc2C(N2CCCC2=O)[C@@H]1O` (some centres undefined) was tested, and the “Max fall in blood pressure” value was 22 mmHg. In the case of `CC1(C)Oc2ccc(C#N)cc2C(n2ccc(=O)cc2)[C@@H]1O` (some centres undefined), the “Max fall in blood pressure” value is reported as 21 mmHg. In the case of `CC1(C)Oc2ccc(C#N)cc2C(n2ncc3ccccc3c2=O)[C@@H]1O` (some centres undefined), the “Max fall in blood pressure” value is reported as 38 mmHg. `CC1(C)Oc2ccc(-c3ccncc3)cc2[C@@H](n2ccccc2=O)[C@@H]1O` was tested, and the “Max fall in blood pressure” value was 24 mmHg. For `CC1(C)Oc2ccc(C#N)cc2C(n2ccc3ccccc3c2=O)[C@@H]1O` (some centres undefined), the “Max fall in blood pressure” value was 24 mmHg. `CC1(C)Oc2ccc(-c3ccncc3)cc2C(N2CCCC2=O)[C@@H]1O` (some centres undefined) was tested, and the “Max fall in blood pressure” value was 20 mmHg. In the case of `CC1(C)C=C(n2ccc(=O)cc2)c2cc(C#N)ccc2O1`, the “Max fall in blood pressure” value is reported as 48 mmHg. In the case of `CC(=O)Nc1cccn([C@@H]2c3cc(C#N)ccc3OC(C)(C)[C@H]2O)c1=O`, the “Max fall in blood pressure” value is reported as 22 mmHg. With `CC1(C)Oc2ccc(C#N)cc2C(n2cccnc2=O)[C@@H]1O` (some centres undefined) the “Max fall in blood pressure” value was 20 mmHg. With `CC1(C)C=C(n2cc([N+](=O)[O-])ccc2=O)c2cc(C#N)ccc2O1` the “Max fall in blood pressure” value was 27 mmHg. With `CC1(C)Oc2ccc(C#N)cc2[C@@H](n2cccc(C(=O)O)c2=O)[C@@H]1O` the “Max fall in blood pressure” value was 24 mmHg.
